Bioassay records (PubChem BioAssay)
MEX-5 binding: C. elegans MEX-5 TCR-2 RNA binding activity. Q9XUB2. MEX-5/FITC-TCR2 RNA binding, fluorescence polarization; hits give low values. activity score (negative = inhibition of binding), % at 10 µM. 0.38% of 300,000 active. AID 1832;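 active means inhibition past about -25% in most replicates, and total fluorescence under double the plate's negative control median, limit read from the data; inconclusive means replicates evenly split on the limit, or fluorescence at least double controls; inactive means too little inhibition in most replicates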
core dimer inh: blocks dimerization of HCV core protein; inhibition, % at 5 µM; AID 1899; TR-FRET GST/Flag-core106 dimerization, 1536-well; 0.33% of 300,000 active;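 active means inhibition above the mean of all tested compounds plus 3 SD, set per screening campaign, cut at about 45% in these data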
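Assay system: tagged HCV core106 pair (GST and Flag); medium: KF-containing HEPES buffer, pH 7.45, DTT, CHAPS, BSA; also added: Eu donor and XL665 acceptor anti-tag antibodies; dosing: 5 µM single dose; timing: compound-protein-antibody incubation 4 h at 22.5 °C; signal: TR-FRET 671 and 617 nm emission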
CendR NRP1 mod: alters CendR peptide binding to human NRP-1. inhibition, % at 25 µM. 0.85% of 360,000 active. FAM-RPARPAR peptide binding to NRP-1, fluorescence polarization;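 active means inhibition or corrected inhibition above about 18%, plus a signal ratio from 0.5 to 1.5, limit read from the data, passing the limit was not always enough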
Target sequence (O14786 whole entry, looked up): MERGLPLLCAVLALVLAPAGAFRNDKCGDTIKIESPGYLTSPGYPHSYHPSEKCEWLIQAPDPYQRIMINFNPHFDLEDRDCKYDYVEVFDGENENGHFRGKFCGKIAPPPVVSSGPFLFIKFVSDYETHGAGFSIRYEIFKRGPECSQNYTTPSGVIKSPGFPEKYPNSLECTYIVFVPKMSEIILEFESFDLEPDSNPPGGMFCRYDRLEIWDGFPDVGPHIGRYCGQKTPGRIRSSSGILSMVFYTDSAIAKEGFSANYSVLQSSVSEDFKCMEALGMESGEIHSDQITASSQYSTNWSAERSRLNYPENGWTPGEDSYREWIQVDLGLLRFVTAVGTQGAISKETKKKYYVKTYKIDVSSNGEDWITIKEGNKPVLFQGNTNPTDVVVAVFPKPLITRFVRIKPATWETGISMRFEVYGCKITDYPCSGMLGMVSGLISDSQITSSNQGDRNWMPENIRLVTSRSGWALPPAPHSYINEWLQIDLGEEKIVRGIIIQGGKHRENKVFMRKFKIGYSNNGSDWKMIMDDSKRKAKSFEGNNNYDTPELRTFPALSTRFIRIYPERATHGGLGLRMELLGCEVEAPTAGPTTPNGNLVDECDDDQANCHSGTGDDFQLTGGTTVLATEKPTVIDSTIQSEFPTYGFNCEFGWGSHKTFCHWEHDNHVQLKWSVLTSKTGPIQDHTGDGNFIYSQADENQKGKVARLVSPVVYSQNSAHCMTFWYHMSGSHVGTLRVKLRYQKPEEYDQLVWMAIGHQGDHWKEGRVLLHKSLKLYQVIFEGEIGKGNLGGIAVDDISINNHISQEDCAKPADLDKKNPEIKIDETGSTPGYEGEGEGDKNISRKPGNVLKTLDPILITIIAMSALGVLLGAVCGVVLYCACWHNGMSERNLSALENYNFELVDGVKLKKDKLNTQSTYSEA
FID counter: fluorescent intercalator displacement, NS3 helicase counter-screen. inhibition, % at 7.9 µM. AID 1845. DNA fluorescent intercalator displacement, fluorescence. 0.17% of 290,000 active; in the data active means inhibition above about 37%;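 further: higher means more ethidium bromide displaced from hairpin DNA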
Numbers stand for hits; n = inactive; u = inconclusive; x = no result shown. Shown are actives, neighbours in structure and some others; about 1.5% of the full set was active somewhere.

SMILES	MEX-5 binding	core dimer inh	CendR NRP1 mod	FID counter
Cc1ccc(C(C)C)c(OCC#CCN2CCCC2)c1	n	n	n	n
CNS(=O)(=O)c1ccc(N=Cc2c(O)n(-c3ccc(C)cc3)c(=O)[nH]c2=O)cc1	n	n	n	n
Cc1cc(/C=C2\C(=O)NC(=O)N(c3cccc(Br)c3)C2=O)c(C)n1C	-28.5	n	n	n
N#Cc1ccc(OCC(=O)N2CCN(Cc3ccc4c(c3)OCO4)CC2)cc1	n	n	n	n
c1ccc(CNC2=NCCS2)cc1	n	n	21.4	n
O=c1[nH]cc(COCC(F)(F)C(F)(F)C(F)(F)F)c(=O)[nH]1	n	n	n	n
N#Cc1ccc(NC(=O)CN2CCN(C(=O)c3cccs3)CC2)cc1Cl	x	x	n	x
COC(=O)C1=C(c2cccc(C#N)c2)C[C@@H]2CC[C@H]1N2C(=O)N1CCC(O)CC1	x	x	25.1	x
C=C(C=O)CC1CC(O)[C@]2(C)OC3CC4OC5C[C@]6(C)O[C@]7(C)CCC8OC9C[C@]%10(C)OC%11C(C)=CC(=O)OC%11CC%10OC9C[C@@H](C)C8OC7CC6O[C@]5(C)CC5OC5C4OC3CC2O1 (stereo partly specified)	n	48.8	n	n
COC(=O)C1=C(c2ccc(Cl)c(C(F)(F)F)c2)C[C@@H]2CC[C@H]1N2C(=O)NCc1ccc2c(c1)OCO2	x	x	n	x
Oc1cc2c(cc1O)[C@H]1c3ccccc3CN[C@@H]1CC2	-57.1	n	x	n
CCC1CN1P(=O)(Oc1ccc(Cl)cc1)N1CC1CC (stereo unspecified)	x	x	33.7	x
COC(=O)C1=C(c2ccc(F)cc2OCc2ccccc2)C[C@@H]2CC[C@H]1N2C(=O)NC(C)C	x	x	n	x
Cc1ccc(C2(O)CCN3CCCCC32)cc1 (stereo unspecified)	n	n	28.6	n
CC(C)[C@H]1C(=O)O[C@@H]2CCN3CC=C(COC(=O)[C@](C)(O)[C@]1(C)O)[C@H]23	n	n	n	n
CC(C)[C@H]1C(=O)N2CCC[C@H]2[C@]2(O)O[C@](NC(=O)[C@@H]3C=C4c5cccc6[nH]cc(c56)C[C@H]4N(C)C3)(C(C)C)C(=O)N12	x	n	n	n
CC1c2ccccc2-n2nncc2CN1CC1CCCCC1 (stereo unspecified)	x	x	n	x
CC1C(=O)OC2CCN3CC4OC4(COC(=O)C(C)(O)C1(C)O)C23 (stereo unspecified)	x	x	25.5	x
C[C@]12C[C@H](O)[C@@H](O)C[C@@H]1CC[C@@H]1[C@@H]2CC[C@]2(C)C(=O)CC[C@@H]12	x	x	n	x
CN1CCC(O)(c2ccccc2)C2CCCC21 (stereo unspecified)	n	n	n	n
O=C(NCC1=C(c2ccc3ccccc3c2)C[C@@H]2CC[C@H]1N2Cc1ccco1)c1nccs1	x	x	n	x
O=C1NC(=S)NC(=O)C1=Cc1ccc2c(c1)CCN2CCCCl	n	65.1	n	n
COC(=O)C1=C(c2cccc(C#N)c2)C[C@@H]2CC[C@H]1N2C(=O)NCCO	x	x	29.0	x
CCCNS(=O)(=O)c1ccc(OCC(=O)N2CCN(Cc3ccc4c(c3)OCO4)CC2)c(C)c1	n	n	n	x
CN1CCN(C(=O)OC2c3nccnc3C(=O)N2c2ccc(Cl)cn2)CC1 (stereo unspecified)	n	n	x	n
SMILES	MEX-5 binding	core dimer inh	CendR NRP1 mod	FID counter
CC[n+]1c(-c2ccccc2)c2cc(N)ccc2c2ccc(N)cc21	x	x	46.9	x
CCc1nnc(NS(=O)(=O)c2ccc(N=Cc3c(O)n(-c4ccc(Cl)cc4)c(=O)[nH]c3=O)cc2)s1	-27.9	n	n	n
CCOC(=O)c1cccc(C2=C(CNC(=O)c3ccc([N+](=O)[O-])cc3)[C@H]3CC[C@@H](C2)N3Cc2ccccc2)c1	x	x	n	x
Clc1cccc(N2Cc3ccccc3-n3nncc3C2)c1	x	x	n	x
COCCNC(=O)CN1C(=O)CN=C(c2ccccc2)c2ccccc21	n	n	n	n
COc1ccc2c(c1)C1OCCNC1CC2 (stereo unspecified)	x	x	n	x
C[C@]12CCC3C(CC[C@H]4C[C@@H](O)CC[C@]34C)C1C[C@@H](O)[C@]2(C)O (stereo partly specified)	x	x	28.4	x
CCCNC(=O)N1[C@H]2CC[C@@H]1C(C(=O)OC)=C(c1ccc(F)cc1F)C2	x	x	32.0	x
COC(=O)[C@@]1(C#N)[C@@H]2C=CC(C(C)=O)=CN2[C@@H](C(N)=O)[C@@H]1c1ccc(F)cc1	-56.7	n	n	n
NP(=O)(OCC(F)(F)F)Oc1ccc(Cl)cc1 (stereo unspecified)	n	n	n	n
COc1cc2c(cc1O)C[C@H]1NCCc3cc4c(c-2c31)OCO4	n	n	n	38.0
CCOC(=O)[C@@]1(C#N)C(c2ccc(Cl)c(Cl)c2)[C@H](C(N)=O)N2C=C(C(C)=O)C=C[C@H]21 (stereo partly specified)	-56.2	n	n	n
Cc1ccccc1NC(=NCCCN1CC1)Nc1ccccc1C	x	x	40.5	x
COc1ccc(CN2C(=O)NC(=O)/C(=C\c3ccco3)C2=O)cc1	-46.4	n	n	n
O=C1NC(=S)N(c2ccccc2)C(=O)/C1=C/c1ccco1	-93.1	n	n	n
COC(=O)C1=C(c2ccc(C(C)=O)cc2)C[C@@H]2CC[C@H]1N2C(=O)NCc1ccc2c(c1)OCO2	x	x	21.2	x
CCOc1cccc(N2C(=O)/C(=C/c3ccco3)C(=O)NC2=S)c1	n	60.6	n	n
O=c1ccc2cc(O[C@@H]3O[C@H](CO)[C@@H](O)[C@H](O)[C@H]3O)c(O)cc2o1	x	x	n	x
COC(=O)C1=C(c2cc3ccccc3o2)C[C@@H]2CC[C@H]1N2C(=O)N1CCCC1	n	n	n	x
Nc1ccc(C2(c3ccc(N)cc3)CCCCC2)cc1	x	n	n	n
CN1C[C@H](CO)C=C2c3cccc4[nH]cc(c34)C[C@H]21	u	n	45.9	n
COc1cc2c(cc1OC)-c1c(OC)c(OC)cc3c1C(C2)N(C)CC3 (stereo unspecified)	n	n	n	n
COC(=O)C1=C(c2ccc(F)cc2F)C[C@@H]2CC[C@H]1N2C(=O)NCCNC(C)=O	x	x	n	x
COC(=O)C1=C(c2cccc(C#N)c2)C[C@@H]2CC[C@H]1N2C(=O)N1CCCCC1	x	x	n	x
CCOc1ccc2nc(N=Nc3c(O)[nH]c(=S)[nH]c3=O)sc2c1	x	n	n	n
SMILES	MEX-5 binding	core dimer inh	CendR NRP1 mod	FID counter
CC1=C(C)CN2CC(C#N)=C(N)C2C1 (stereo unspecified)	x	x	n	x
COc1cc2c(cc1OC)-c1c3c(cc4c1[C@@H](C2)N(C)CC4)OCO3	n	n	n	67.2
C[C@]12CC[C@H](O)CC1=CC(=O)C1C2CC[C@]2(C)C(=O)[C@H](O)CC12 (stereo partly specified)	x	x	19.4	x
O=C(O)CSC(=S)N1CC2CC(C1)c1cccc(=O)n1C2 (stereo unspecified)	n	n	n	n
CN(C)c1ccc([N+](=O)[O-])c([N+](=O)[O-])c1	x	x	28.7	x
COC(=O)C1=C(c2ccc(Cl)c(C(F)(F)F)c2)C[C@@H]2CC[C@H]1N2C(=O)NCCNC(C)=O	x	x	23.5	x
CCOP(=S)(OCC)Oc1cc(C)nc(C(C)C)n1	x	x	n	x
COC(=O)C1=C(c2ccc(F)cc2OCc2ccccc2)C[C@@H]2CC[C@H]1N2C(=O)N1CCCC1	x	x	27.3	x
